Data reported in ChEMBL document CHEMBL1150855, “Five new prenylated stilbenes from the root bark of Lonchocarpus chiricanus” (2001).
≈ marks a conversion by molar mass, not a printed value. Calls of active or inactive are those of the source. No cut-off for these calls is given here.

Legend:
[1] = system: Aedes aegypti; test: Larvicidal activity against Aedes aegypti larvae assessed as minimum concentration required to kill all larvae after 24 hrs by dilution test; format: functional
In short: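 Roughly 10 A. aegypti larvae per tube in tap water. Compound added from geometric dilutions of a 1 mg/100 µL DMSO stock, with the volume made up to 10 mL, for final 50 to 1 ppm. Tubes kept in darkness at 26-28 °C for 24 h, then lethality scored under lab light. Value is the minimal concentration (ppm) killing all larvae.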

[2] = system: Cladosporium cucumerinum; test: Antifungal activity against Cladosporium cucumerinum at 100 ug after 2 to 3 days by bioautographic TLC assay; format: functional, organism-based
In short: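 Compounds in dichloromethane (1 mg/mL stock) were geometrically diluted across 1 to 0.015 mg/mL, and 10 µL of each dilution was applied to silica gel TLC plates. Plates were covered with C. cucumerinum in nutritive medium and incubated 2-3 days in moist boxes. The read-out was the minimal amount (µg) giving a clear inhibition zone on a dark gray background, up to 100 µg. Nystatin in MeOH served as the reference.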

[3] = system: Cladosporium cucumerinum; test: Antifungal activity against Cladosporium cucumerinum after 24 hrs by agar-dilution assay; format: functional
In short: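 Test solutions made by geometric dilution in DMSO from a 3 mg/mL DMSO stock, added to Sabouraud agar in wells at a final 60 to 3 µg/mL. C. cucumerinum suspended in distilled water and spread over the agar. Plates sealed hermetically, 30 °C for 24 h. Value is the MIC (µg/mL). Compound-free growth controls; duplicates; nystatin reference at 10 to 0.1 µg/mL.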

[4] = system: Cladosporium cucumerinum; test: Antifungal activity against Cladosporium cucumerinum assessed as minimum concentration required to inhibit fungal growth after 2 to 3 days by bioautographic TLC assay; format: functional
In short: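 Stocks at 1 mg/mL in dichloromethane (nystatin in MeOH), geometrically diluted over 1 to 0.015 mg/mL. 10 µL of each dilution applied to silica gel TLC plates. Plates then covered with C. cucumerinum in nutritive medium and held 2-3 days in a moist atmosphere. Clear zones read against a dark grey background. Value is the minimal amount (µg) inhibiting growth; nystatin reference.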

COc1cc(/C=C/c2ccccc2)cc(OC)c1 [3,5-O-DIMETHYLPINOSYLVIN]
Activity [1]: 3 ppm | Activity [2]: inactive

CC(C)=CCc1c(O)cc(/C=C/c2ccccc2)cc1O [CHIRICANINE A]
Activity [1]: 6 ppm | MIC [3]: 30 µg/mL (≈ 107 µM) | Activity [4]: 5 µg

CC1(C)Oc2cc(/C=C/c3ccccc3)cc(O)c2C[C@@H]1O [CHIRICANINE B]
Activity [1]: >50 ppm | Activity [2]: inactive

COc1c(CC=C(C)C)c(O)cc(/C=C/c2ccccc2)c1CC=C(C)C [CHIRICANINE C]
Activity [1]: >50 ppm | Activity [2]: inactive

CC(C)=CCc1c(O)cc2c(c1/C=C/c1ccccc1)CC(O)C(C)(C)O2 (stereo unspecified) [CHIRICANINE D]
Activity [1]: >50 ppm | Activity [2]: inactive

CC(C)=CCc1c(O)cc(O)c(CC=C(C)C)c1/C=C/c1ccccc1 [LONGISTYLINE D]
Activity [1]: 6 ppm | Activity [2]: inactive

C=C(C)[C@H]1Cc2c(ccc3c2O[C@@H]2COc4cc(OC)c(OC)cc4[C@@H]2C3=O)O1 [ROTENONE]
Activity [1]: 3 ppm

NYSTATIN
MIC [3]: 1 µg/mL | Activity [4]: 0.2 µg
